The assay has as its target Cannabinoid receptor 1 (Rattus norvegicus, UniProt P20272). Description: Displacement of [3H]CP-55940 from CB1 receptor in Sprague-Dawley rat cerebellar membrane. On the set-up: species or system Cerebellum. The essentials:
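Membranes came from cerebella of male Sprague Dawley rats (200–300 g), homogenized in TME buffer (50 mM Tris–HCl, 1 mM EDTA, 3 mM MgCl2, pH 7.4) and spun at 48,000g for 30 min at 4 °C. They were incubated 1 h at 30 °C in TME with 0.5% fatty-acid-free BSA, then filtered on PEI-soaked GF/B, washed and counted by scintillation. IC50 values are from single determinations.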
Sequence of Cannabinoid receptor 1 (P20272 whole entry): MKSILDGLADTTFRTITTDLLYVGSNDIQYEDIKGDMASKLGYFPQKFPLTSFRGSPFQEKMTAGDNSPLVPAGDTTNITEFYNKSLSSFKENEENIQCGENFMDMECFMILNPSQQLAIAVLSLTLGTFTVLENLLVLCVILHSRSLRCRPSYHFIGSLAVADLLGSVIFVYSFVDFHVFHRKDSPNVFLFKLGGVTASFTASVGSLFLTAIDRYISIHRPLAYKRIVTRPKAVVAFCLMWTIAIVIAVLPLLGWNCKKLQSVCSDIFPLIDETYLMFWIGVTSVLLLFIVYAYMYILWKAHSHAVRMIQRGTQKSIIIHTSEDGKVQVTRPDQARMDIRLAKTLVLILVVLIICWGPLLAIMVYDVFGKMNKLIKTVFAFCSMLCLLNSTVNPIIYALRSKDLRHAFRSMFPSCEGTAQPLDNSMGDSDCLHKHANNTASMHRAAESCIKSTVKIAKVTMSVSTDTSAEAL
Take `O=C(NC1CCCCC1)c1nn(-c2ccccc2Cl)c(-c2ccc(Cl)cc2)c1Cn1cncn1`: the 50% inhibitory concentration (IC50) was found to be 6.6 nM.

With `Cc1cccc(N2CCN(C(=O)c3nn(-c4ccc(Cl)cc4Cl)c(-c4ccc(Cl)cc4)c3Cn3cncn3)CC2)c1C`, the IC50 was found to be 11.5 nM.

`O=C(c1nn(-c2ccc(Cl)cc2Cl)c(-c2ccc(Cl)cc2)c1Cn1cncn1)N1CCN(c2cccc(Cl)c2Cl)CC1`: the IC50 stood at 5.5 nM.

For `CCCCC(CC)CNC(=O)c1nn(-c2ccc(Cl)cc2Cl)c(-c2ccc(Cl)cc2)c1Cn1cncn1` (centres undefined), the half-maximal inhibitory concentration (IC50) came to 20.2 nM.

For `O=C(NC1CCCCC1)c1nn(-c2ccc(Cl)cc2Cl)c(-c2ccc(Br)cc2)c1Cn1cncn1`, the 50% inhibitory concentration (IC50) was determined as 4.38 nM.

In the case of `O=C(NC1(c2ccccc2)CC1)c1nn(-c2ccccc2Cl)c(-c2ccc(Cl)cc2)c1Cn1cncn1`, the IC50 stood at 5.81 nM.

As for `O=C(N[C@H]1CCCC[C@@H]1O)c1nn(-c2ccc(Cl)cc2Cl)c(-c2ccc(Cl)cc2)c1Cn1cncn1`, the IC50 is 60.7 nM.

With `O=C(NN1CCCCC1)c1nn(-c2ccc(Cl)cc2Cl)c(-c2ccc(Br)cc2)c1Cn1cncn1`, the 50% inhibitory concentration (IC50) was 5.11 nM.

Consider `O=C(NC1CCCCC1)c1nn(-c2ccc(Cl)cc2Cl)c(-c2ccc(Cl)cc2)c1Cn1cncn1`, for which the IC50 amounted to 3.77 nM.

Turning to `N#CC1(NC(=O)c2nn(-c3ccccc3Cl)c(-c3ccc(Br)cc3)c2Cn2cncn2)CC1`, the IC50 was 19.6 nM.

In turn, `O=C(NC1(c2ccc(Cl)cc2)CC1)c1nn(-c2ccc(Cl)cc2Cl)c(-c2ccc(Cl)cc2)c1Cn1cncn1` displayed an IC50 of 5.09 nM.

Compound `O=C(NN1CCCCC1)c1nn(-c2ccc(Cl)cc2Cl)c(-c2ccc(Cl)cc2)c1Cn1cncn1` displayed a half-inhibitory concentration (IC50) of 3.83 nM.

`O=C(NC1(C(F)(F)F)CC1)c1nn(-c2ccc(Cl)cc2Cl)c(-c2ccc(Cl)cc2)c1Cn1cncn1` returned an IC50 of 4.5 nM.

As for `O=C(c1nn(-c2ccc(Cl)cc2Cl)c(-c2ccc(Br)cc2)c1Cn1cncn1)N1CCN(c2cccc(Cl)c2Cl)CC1`, the half-inhibitory concentration (IC50) was 5.74 nM.

`CC(NC(=O)c1nn(-c2ccc(Cl)cc2Cl)c(-c2ccc(Br)cc2)c1Cn1cncn1)c1ccc(Cl)cc1Cl` (centres undefined) returned an IC50 of 2.2 nM.

For the compound `CC(C)(NC(=O)c1nn(-c2ccc(Cl)cc2Cl)c(-c2ccc(Br)cc2)c1Cn1cncn1)c1ccc(Cl)cc1`, the IC50 came out at 2.99 nM.

In turn, `CCNC1(C(N)=O)CCN(C(=O)c2nn(-c3ccc(Cl)cc3Cl)c(-c3ccc(Cl)cc3)c2Cn2cncn2)CC1` registered a half-inhibitory concentration (IC50) of 878 nM.

In turn, `CC(C)(NC(=O)c1nn(-c2ccc(Cl)cc2Cl)c(-c2ccc(Cl)cc2)c1Cn1cncn1)c1ccc(Cl)cc1` showed an IC50 of 3.33 nM.

Turning to `Cc1cccc(N2CCN(C(=O)c3nn(-c4ccccc4Cl)c(-c4ccc(Cl)cc4)c3Cn3cncn3)CC2)c1C`, the IC50 amounted to 6.09 nM.

`O=C(c1nn(-c2ccccc2Cl)c(-c2ccc(Cl)cc2)c1Cn1cncn1)N1CCN(c2ccccc2)CC1` returned an IC50 of 11.5 nM.

In turn, `CC(NC(=O)c1nn(-c2ccc(Cl)cc2Cl)c(-c2ccc(Br)cc2)c1Cn1cncn1)C(C)(C)C` (centres undefined) registered a half-inhibitory concentration (IC50) of 4.1 nM.

Consider `CC1CCCC(C)N1NC(=O)c1nn(-c2ccc(Cl)cc2Cl)c(-c2ccc(Cl)cc2)c1Cn1cncn1` (centres undefined), for which the IC50 turned out to be 11.4 nM.

In turn, `CN1CCN(C(=O)c2nn(-c3ccc(Cl)cc3Cl)c(-c3ccc(Br)cc3)c2Cn2cncn2)CC1` registered an IC50 of 1340 nM.

`O=C(c1nn(-c2ccc(Cl)cc2Cl)c(-c2ccc(Br)cc2)c1Cn1cncn1)N1CCN(c2ncccn2)CC1` showed a half-maximal inhibitory concentration (IC50) of 27.7 nM.

In turn, `CCC(C)(C)NC(=O)c1nn(-c2ccccc2Cl)c(-c2ccc(Cl)cc2)c1Cn1cncn1` came in with an IC50 of 11.9 nM.

Turning to `O=C(NC1(c2ccc(Cl)cc2)CC1)c1nn(-c2ccc(Cl)cc2Cl)c(-c2ccc(Br)cc2)c1Cn1cncn1`, the IC50 is 2.8 nM.

In turn, `O=C(NNC(=O)C1(c2ccc(Cl)cc2)CC1)c1nn(-c2ccc(Cl)cc2Cl)c(-c2ccc(Cl)cc2)c1Cn1cncn1` had an IC50 of 44.5 nM.

`O=C(NCc1ccccn1)c1nn(-c2ccc(Cl)cc2Cl)c(-c2ccc(Cl)cc2)c1Cn1cncn1` yielded a 50% inhibitory concentration (IC50) of 74.8 nM.

The compound `O=C(NC1(C(F)(F)F)CCC1)c1nn(-c2ccccc2Cl)c(-c2ccc(Cl)cc2)c1Cn1cncn1` yielded an IC50 of 5.14 nM.

A word on the IC50: it is the concentration that gives 50% inhibition. Lower therefore signals greater potency in that assay.
